Bioassay records (PubChem)
DAGLB inh: diacylglycerol lipase beta (human) inhibition | HEK293T DAGLB membrane lysate, EnzChek fluorogenic substrate | inhibition, % at 5.17 µM | Q8NCG7 | actives 0.059% (n = 340,000); in the data active = inhibition above about 34%;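 also: 0% = enzyme with vehicle and 100% = wells lacking enzyme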
iPSC survival up: increases survival of single human iPS cells | hiPSC single-cell survival, ATPlite luminescence; 100% = ROCK inhibitor wells, 0% = DMSO | survival enhancement, % at 20 µM | actives 0.044% (n = 360,000) | AID 602274; in the data active = survival enhancement above about 18%;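 also: cells exposed to compounds for 16 hours before the ATP read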
SKN-1 block: C. elegans SKN-1 inhibition; C. elegans VP596 Pgst-4::GFP/RFP ratio, acrylamide-induced, 24 h; inhibition, % at 21.8 µM; actives 0.49% (n = 360,000);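 active = interference check ratio from 0.5 to 1.5 plus GFP to RFP signal ratio inhibition reaching or exceeding a fixed threshold, cut at about 30% in these data, passing the limit was not always enough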
FAS TE block: FAS thioesterase (human) inhibition. P49327. recombinant FAS-TE, OMFH fluorogenic substrate, fluorescence endpoint. inhibition, % at 15 µM. actives 0.67% (n = 360,000). AID 602261;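 active = compounds whose normalised, plate-corrected inhibition of enzyme fluorescence in the single-dose primary screen is 50% or more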;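 also: 0% = DMSO with enzyme and 100% = substrate without enzyme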
MT1-MMP act inh: blocks activation of human MT1-MMP; P50281; HT1080 RFP-PRO-GFP cells, GFP/RFP ratio fluorescence, overnight; percent of plate control window, DMSO zero; AID 651647; GFP/RFP ratio change, % at 20 µM; actives 0.061% (n = 360,000);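 active = GFP/RFP ratio change of at least 30% with cell ATP level not reduced by more than half and red fluorescence within 50% of control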
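Assay system – RFP-PRO-GFP reporter HT1080 cells · Compound dosing – single dose of 20 µM compound, 1% DMSO final · Incubation – overnight compound exposure at 37 °C · Measure – GFP/RFP fluorescence ratio · Benchmarks – DMSO wells and RFP-L50D-GFP cells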
Numbers without * were called inactive. The list is not random: actives were taken first. Their share in the collection is about 1.3%.

What do the screens show for `CCOc1ccccc1C(=O)Nc1ccc(-n2nncc2C(C)(C)C)cc1`?
DAGLB inh: 0; iPSC survival up: -1; SKN-1 block: 35*; FAS TE block: 0; MT1-MMP act inh: 6

What do the screens show for `C#CCNC(=O)C1=C[C@@H](c2cn(C(C)=O)c3ccccc23)C[C@@H](OCCCCO)O1`?
DAGLB inh: 0; iPSC survival up: -1; SKN-1 block: 45*; FAS TE block: -7; MT1-MMP act inh: -3

What do the screens show for `Cc1ccc(C)c(Cn2cnc3c(cnn3C(C)(C)C)c2=O)c1`?
DAGLB inh: -7; iPSC survival up: -6; SKN-1 block: 10; FAS TE block: 13; MT1-MMP act inh: 7

Results for CCc1nc2c(OCc3ccc(C(F)(F)F)cc3)cccn2c1N(C)C(=O)c1ccncc1 ?
iPSC survival up: -1; SKN-1 block: 54*; FAS TE block: -3; MT1-MMP act inh: -5

How did C/C(=C\C(=O)c1ccccc1)NCc1ccc(F)cc1 do in these assays?
DAGLB inh: -7; iPSC survival up: -1; SKN-1 block: 33*; FAS TE block: 3; MT1-MMP act inh: 2

What do the screens show for `O=C(Nc1cc(C(F)(F)F)cc(C(F)(F)F)c1)[C@H]1O[C@@H](n2ccc(=O)[nH]c2=O)[C@H](O)[C@@H]1O`?
iPSC survival up: 2; SKN-1 block: 11; FAS TE block: -5; MT1-MMP act inh: -7

How did Cc1ccc(CN2CCCN(C)CC2)c(C)c1 do in these assays?
DAGLB inh: 1; iPSC survival up: 0; SKN-1 block: 9; FAS TE block: -6; MT1-MMP act inh: 4

How did Cc1cc(C)c2nc(N3CCN(C)CC3)c(C#N)cc2c1 do in these assays?
DAGLB inh: -8; iPSC survival up: 21*; SKN-1 block: 21; FAS TE block: -2; MT1-MMP act inh: -9

How did CC(=O)N=C1SC2CS(=O)(=O)CC2N1c1ccccc1Cl (centres undefined) do in these assays?
DAGLB inh: -5; iPSC survival up: -1; SKN-1 block: 23; FAS TE block: -9; MT1-MMP act inh: -5

How did COc1ccc(NC(=O)c2ccc3c(c2)OCO3)cc1Cl do in these assays?
DAGLB inh: -2; iPSC survival up: -2; SKN-1 block: 41*; FAS TE block: 5; MT1-MMP act inh: 2

How did CC1Oc2cc3oc4c(O)c(O)ccc4c(=O)c3c(O)c2C1(C)C (centres undefined) do in these assays?
DAGLB inh: 25; iPSC survival up: -5; SKN-1 block: 5; FAS TE block: 52*; MT1-MMP act inh: 0

How did COc1ccccc1-n1c(=O)c(C#N)c(-c2ccc([N+](=O)[O-])cc2)c2cc(C(=O)c3cc(F)ccc3O)cnc21 do in these assays?
DAGLB inh: 2; iPSC survival up: -1; SKN-1 block: -3; FAS TE block: 0; MT1-MMP act inh: 1

Results for N/C(=N\N=C/c1ccc(Br)cc1)N/N=C\c1ccc(Br)cc1 ?
DAGLB inh: 1; iPSC survival up: 1; SKN-1 block: 26; FAS TE block: -28; MT1-MMP act inh: 6

What do the screens show for `O=C(NCCc1ccccn1)c1ccc(S(=O)(=O)N2CCCCCC2)cc1`?
DAGLB inh: 1; iPSC survival up: -1; SKN-1 block: 39*; FAS TE block: -8; MT1-MMP act inh: -4

What do the screens show for `CCc1sc(N(C(=O)Cc2ccccc2)c2cccc(F)c2)nc1-c1ccc(C)cc1`?
DAGLB inh: 1; iPSC survival up: 2; SKN-1 block: 44*; FAS TE block: 23; MT1-MMP act inh: -1

How did CC1CCCN(S(=O)(=O)c2ccc3[nH]c4c(c3c2)CCCC4)C1 (centres undefined) do in these assays?
DAGLB inh: -2; iPSC survival up: 0; SKN-1 block: 23; FAS TE block: 24; MT1-MMP act inh: -10

What do the screens show for `Oc1cccc(Nc2c3ccccc3nc3ccccc23)c1`?
DAGLB inh: 8; iPSC survival up: 0; SKN-1 block: 36*; FAS TE block: 3; MT1-MMP act inh: -11

Results for COc1ccc(NC2CC(=O)N(CCc3ccccc3)C2=O)cc1 (centres undefined) ?
DAGLB inh: 2; iPSC survival up: -4; SKN-1 block: 38*; FAS TE block: -5; MT1-MMP act inh: 0

What do the screens show for `Fc1ccc(-c2csc(-c3ccncc3)n2)cc1`?
DAGLB inh: -1; iPSC survival up: 0; SKN-1 block: 70*; FAS TE block: 10; MT1-MMP act inh: -5

Results for Cn1ncc2c(Nc3ccc(O)cc3)nc(Cl)nc21 ?
DAGLB inh: 4; iPSC survival up: 0; SKN-1 block: -3; FAS TE block: -1; MT1-MMP act inh: 4

Results for CCC(C(=O)NCc1ccccc1OC)c1ccccc1 (centres undefined) ?
DAGLB inh: -1; iPSC survival up: 0; SKN-1 block: -1; FAS TE block: -4; MT1-MMP act inh: 3

What do the screens show for `CCOC(=O)c1c(-c2cccs2)csc1NC(=O)CN1CC(C)OC(C)C1` (centres undefined)?
DAGLB inh: -13; iPSC survival up: 3; SKN-1 block: 37*; FAS TE block: 21; MT1-MMP act inh: -7

Results for O=c1[nH]cnc2c1ncn2C1OC(CO)CC1F (centres undefined) ?
iPSC survival up: -1; SKN-1 block: 22; FAS TE block: -3; MT1-MMP act inh: 2

Results for COc1ccccc1-n1cc2ccc([N+](=O)[O-])cc2n1 ?
DAGLB inh: -9; iPSC survival up: 0; SKN-1 block: 4; FAS TE block: 0; MT1-MMP act inh: -5

What do the screens show for `CC(=O)c1cccc(NS(=O)(=O)c2ccc3c(c2)oc(=O)n3C)c1`?
DAGLB inh: 0; iPSC survival up: -2; SKN-1 block: 37*; FAS TE block: -6; MT1-MMP act inh: 5

Results for O=C(NCCN1CCC(n2c(=O)[nH]c3ccccc32)CC1)c1ccc(F)cc1Cl ?
iPSC survival up: -1; SKN-1 block: 12; FAS TE block: -7; MT1-MMP act inh: 4

How did CCOC(=O)c1[nH]c(C)c(/C(O)=C2\C(=O)C(=O)N(CCCN3CCOCC3)C2c2cccnc2)c1C (centres undefined) do in these assays?
DAGLB inh: -5; iPSC survival up: -2; SKN-1 block: 5; FAS TE block: -7; MT1-MMP act inh: -2

How did N#C/C(=C\C=C\c1ccccc1)c1nc(-c2ccc3c(c2)OCO3)cs1 do in these assays?
DAGLB inh: -1; iPSC survival up: 0; SKN-1 block: 47*; FAS TE block: -50; MT1-MMP act inh: -12

What do the screens show for `O=C(Nc1ccc2c(c1)OCO2)c1cccc(F)c1`?
DAGLB inh: 1; iPSC survival up: -1; SKN-1 block: 40*; FAS TE block: -4; MT1-MMP act inh: -1

How did Cc1[nH]n(-c2cccc3ccccc23)c(=O)c1C=Nc1ccc2[nH]c(=O)[nH]c2c1 do in these assays?
DAGLB inh: 2; iPSC survival up: 6; SKN-1 block: 41*; FAS TE block: -4; MT1-MMP act inh: 5

What do the screens show for `O=C(O)c1cc(-c2cccc3ccccc23)nc2ccccc12`?
DAGLB inh: -1; iPSC survival up: -1; SKN-1 block: 37*; FAS TE block: -3; MT1-MMP act inh: 1
